Rows were chosen to be rich in hits. Some 3% of all compounds tested hit in one or more screens of this group.
V-ATPase pHluor = regulators of yeast V-ATPase proton pumping, primary screen, pHLuorin cytosolic pH fluorescence; S. cerevisiae; hit rate 0.37% among 350,000; response, % at 10 µM; AID 504577, 2011; in the data active = response mostly above about 7.3%, no sharp cut-off; inactive = mostly below about 5.4%; note: actives read high
T cruzi inh = inhibitors of intracellular T. cruzi growth, primary screen, luminescence, NIH3T3 host cells. T. cruzi beta-gal in NIH3T3, 90 h. inhibition, % (no concentration beside the values). hit rate 1.4% among 300,000. AID 1885, 2009;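 active = mean inhibition across valid replicates above about 55%, limit read from the data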;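 note: signal also drops with host cell toxicity which is not excluded here; 0% = plate median of DMSO wells and 100% = zero luminescence signal; higher percent means less beta-gal luminescence so fewer parasites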
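Assay system: NIH/3T3 fibroblasts plus reporter T. cruzi. Amount: NIH/3T3 cells, 5,000 per well. Buffer or medium: DMEM, 2% fetal bovine serum. Doses: compound pinned at 50 nL/well, DMSO. Schedule: ≥90 h infection period, 3 h prior cell attachment. Signal: luminescent β-galactosidase signal after 60 min lysis. Read-out: parasite load inhibition, %.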
HIF activator = HIF pathway transcriptional activators, primary screen, cell-based, U2OS HRE-luciferase, luminescence; U2OS HRE-luciferase reporter; normalized: DMSO 0%, desferrioxamine 100%; hit rate 0.32% among 300,000; activation, % at 7.5 µM (by protocol);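 active = mean activation of at least 10% of the iron chelator positive control signal, with at least half of replicates also reaching 10%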
NRP1-CendR mod = modulators of CendR peptide binding to NRP-1, primary screen, biochemical, fluorescence polarization, uHTS. Neuropilin-1 (Homo sapiens), O14786. FAM-RPARPAR peptide binding to NRP-1. inhibition, % at 25 µM. hit rate 0.85% among 360,000. AID 602438, 2012;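 active = inhibition or corrected inhibition above about 18%, plus a signal ratio from 0.5 to 1.5, limit read from the data, passing the limit was not always enough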
Target sequence (O14786 whole entry, looked up): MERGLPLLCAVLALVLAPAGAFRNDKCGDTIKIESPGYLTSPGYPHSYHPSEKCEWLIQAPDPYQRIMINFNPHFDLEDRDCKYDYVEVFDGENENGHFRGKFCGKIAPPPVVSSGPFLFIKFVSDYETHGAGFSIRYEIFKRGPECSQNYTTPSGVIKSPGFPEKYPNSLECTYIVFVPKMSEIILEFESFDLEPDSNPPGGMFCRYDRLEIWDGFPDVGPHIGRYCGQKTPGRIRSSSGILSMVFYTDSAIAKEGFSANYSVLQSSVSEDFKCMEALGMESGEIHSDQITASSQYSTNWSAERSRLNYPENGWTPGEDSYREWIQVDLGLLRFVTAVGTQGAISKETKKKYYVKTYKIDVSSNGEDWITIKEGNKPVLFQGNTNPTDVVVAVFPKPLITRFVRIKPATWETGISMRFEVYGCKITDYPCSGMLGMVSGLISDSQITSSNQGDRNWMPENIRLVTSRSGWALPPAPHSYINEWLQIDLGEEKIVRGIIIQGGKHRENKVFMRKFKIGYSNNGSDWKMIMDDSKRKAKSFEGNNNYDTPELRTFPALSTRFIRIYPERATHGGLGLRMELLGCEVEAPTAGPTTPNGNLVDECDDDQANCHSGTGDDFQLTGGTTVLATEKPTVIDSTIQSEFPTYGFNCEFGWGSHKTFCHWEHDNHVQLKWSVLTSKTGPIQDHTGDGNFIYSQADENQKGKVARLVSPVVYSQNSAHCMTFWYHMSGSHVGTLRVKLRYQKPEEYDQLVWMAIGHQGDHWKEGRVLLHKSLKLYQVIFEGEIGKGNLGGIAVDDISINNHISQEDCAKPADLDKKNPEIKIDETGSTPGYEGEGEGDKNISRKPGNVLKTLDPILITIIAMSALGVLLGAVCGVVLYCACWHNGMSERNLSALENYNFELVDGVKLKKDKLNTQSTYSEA
AI-2 QS modul = Vibrio harveyi AI-2 quorum sensing modulators, primary screen, JMH597 strain, luminescence/OD600 ratio; hit rate 0.4% among 300,000; activity change, % at 7.5 µM; Vibrio harveyi JMH597 AI-2 luminescence/OD600 ratio, 9 h; stronger effect = lower value; strain lacks LuxN and CqsS sensors; 0 = neutral-control median; in the data active = activity change below about -75%, passing the limit was not always enough;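 note: luminescence divided by OD600 gain over 9 h not by final OD600 alone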
Yeast superoxide = reduction of superoxide in aged yeast, primary screen, HTS; S. cerevisiae aged cells, superoxide DHE fluorescence; stronger effect = lower value; superoxide response (% of plate mean), % at 10 µM; hit rate 0.18% among 330,000; AID 2690, 2010;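 active = superoxide response under a set limit, about three screen SD below normal, cut at about 65% in these data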;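 note: yeast aged for seven days with compound at 30 °C before DHE staining; 100% = average MFI of all compound-treated wells on the plate with controls excluded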
Superoxide pick = superoxide lowering in aged yeast cells, confirmation, cherry picked compounds; hit rate 1% among 850; shares compounds with Yeast superoxide; S. cerevisiae aging, superoxide DHE fluorescence; stronger effect = lower value; AID 434994, 2010; superoxide response (% of plate), % at 10 µM;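 active = superoxide signal below 65% of the plate average of sample wells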;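 note: cells aged with compound for 7 days at 30 degrees C before staining; 100% equals mean DHE fluorescence of all compound wells on the plate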
DHE fluor count = DHE quenching or ROS scavenging interference in aged yeast, artefact control for yeast caloric restriction mimetic project, S. cerevisiae BY4741, flow cytometry; shares compounds with Yeast superoxide; fluorescence response, % at 10 µM; 850 tested, under 10 active; DHE fluorescence; stronger effect = lower value;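 active = fluorescence response below 15%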;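 note: percent of the mean fluorescence averaged over all compound wells on the plate; lower means stronger quenching of DHE signal or ROS scavenging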
Starred values were filed as active, the others as inactive; ? = inconclusive; . = no result shown.

SMILES | V-ATPase pHluor | T cruzi inh | HIF activator | NRP1-CendR mod | AI-2 QS modul | Yeast superoxide | Superoxide pick | DHE fluor count
Cc1cc(C)c(S(=O)(=O)N2CCN(C(=O)c3ccc(-n4nc(C)c(Cl)c4C)cc3)CC2)c(C)c1 | -4.5 | . | . | 19.3 | . | . | . | .
CCOc1ncccc1C(=O)OCC(=O)Nc1cc(S(=O)(=O)N2CCCCC2)ccc1Cl | -0.5 | . | . | -15.4 | . | . | . | .
COc1ccc(O)c(/C=N/Nc2nc(Nc3ccccc3)nc(-n3nc(C)cc3C)n2)c1 | -2.2 | 34.5 | 1.5 | 11.9 | 31.4 | 79.7 | . | .
O=C(Nc1ccc2nc([C@@H]3O[C@H](CO)[C@@H](O)[C@H](O)[C@H]3O)[nH]c2c1)NC(c1ccccc1)c1ccccc1 | . | . | . | -13.2 | . | . | . | .
CCOC(=O)c1ccccc1N/C=C/C(=O)c1cccs1 | 6.1 | -5.2 | . | -6.7 | 40.2 | 63.4* | 110.0 | 90.5
CC(C)CNC(=O)c1ccc(Cl)c(N)c1 | . | -3.4 | 0.0 | . | 18.6 | 97.1 | . | .
COc1ccccc1NC(=O)COc1ccc2c(c1)OCO2 | 4.2 | 3.8 | 2.9 | 1.8 | -15.3 | 103.7 | . | .
O=C(CNC(=S)N(Cc1ccccc1)Cc1cccnc1)NCCc1ccccc1 | 3.2 | 46.9 | -0.3 | 5.5 | 19.3 | 110.9 | . | .
Cc1ccc(C(c2nnnn2C2CCCC2)N2CCN(c3nc4ccccc4s3)CC2)cc1 (centres undefined) | -1.6 | 46.7 | -1.2 | -4.5 | 34.5 | 129.7 | . | .
Cc1cc(N)n2nc(-c3ccccc3)c(-c3ccccc3)c2n1 | -4.3 | 10.5 | 1.1 | -8.1 | 3.3 | 105.6 | 99.9 | 93.2
Nc1cc(C(=O)OCC(=O)NCCC2=CCCCC2)ccc1Cl | -1.4 | . | . | 7.3 | . | 100.4 | . | .
Cc1cccc(-n2ncc3c(N4CCCC4)ncnc32)c1 | 1.4 | 18.4 | 0.4 | 3.4 | 12.5 | 104.3 | 92.3 | 109.5
CCCCCN(C(=O)CCC(=O)OCC(=O)c1ccc(C(C)(C)C)cc1)c1c(N)n(CCCC)c(=O)[nH]c1=O | 4.2 | 17.5 | 1.8 | 4.2 | 1.1 | 88.0 | . | .
CSCc1cc(N(C)C)nc(SCc2ccc(Cl)c(Cl)c2)n1 | -2.0 | -10.1 | -1.1 | -1.3 | 2.0 | 104.7 | . | .
NNC(=O)c1cccc(Cn2cc(Br)c([N+](=O)[O-])n2)c1 | 0.2 | 45.8 | 0.0 | 5.5 | 12.2 | 96.8 | . | .
O=C(NC1CC1)C1CCN(c2ccc(S(=O)(=O)N3CCOCC3)cc2)CC1 | 0.8 | 10.6 | -0.3 | -5.8 | 14.1 | 64.8* | 103.5 | 114.1
Nc1ccc(-c2cc(-c3ccc(N)cc3)nc(-c3ccccc3)n2)cc1 | -6.4 | 8.4 | -0.1 | -7.8 | 20.6 | 112.2 | . | .
COc1ccc(S(=O)(=O)Nc2cccc(Cl)c2)cc1OC | 0.2 | 0.9 | 0.1 | -12.1 | 14.0 | 104.2 | 100.8 | 106.2
CC(C)(C)c1ccc(-c2n[nH]c(=S)n2/N=C/c2ccncc2)cc1 | -0.8 | -3.7 | 3.4 | 3.9 | 14.8 | 43.5* | 115.4 | 127.3
COc1ccc(C(=O)N2CCN(c3ccccc3OC)CC2)cc1 | -0.6 | -6.0 | -0.8 | 12.6 | 34.9 | 109.0 | 97.1 | 91.2
O=C(CNC1CCCCC1)Nc1ccc([N+](=O)[O-])cc1C(=O)Nc1ccccc1F | -2.4 | 3.6 | -0.8 | 17.2 | 12.6 | 105.5 | . | .
CCOc1ccc(CN2CCN(CC3CC3)CC2CCO)cc1 (centres undefined) | -0.2 | 8.2 | -0.2 | -2.6 | 20.4 | 117.0 | . | .
Cc1ccc(S/C=C\C(=O)c2ccccc2)cc1 | 0.2 | 15.6 | 1.4 | 7.5 | ? | 90.1 | . | .
CCCn1c(=O)c(C(=O)NCc2ccc(OC)c(OC)c2)c(O)c2ccccc21 | -5.5 | -12.8 | -0.1 | 4.6 | 7.3 | 62.7* | 108.7 | 108.4
NC(=O)C1CCN(CC(=O)Nc2ccc3c(c2)OCCO3)CC1 | 1.1 | . | . | 16.2 | . | 103.0 | . | .
SMILES | V-ATPase pHluor | T cruzi inh | HIF activator | NRP1-CendR mod | AI-2 QS modul | Yeast superoxide | Superoxide pick | DHE fluor count
COc1cc2c(C(=O)O)c(C)n(CC(C)C)c2c2ccccc12 | 2.6 | -8.7 | 0.3 | 6.8 | 5.6 | . | . | .
CC(=O)[C@@]1(O)CCC2C3CC[C@H]4C[C@@H](O)CC[C@]4(C)C3CC[C@@]21C (some centres undefined) | 2.8 | . | . | -5.2 | . | 104.6 | 104.4 | 102.9
COc1ccc(S(=O)(=O)Nc2ccc(F)c(F)c2)cc1Cl | 5.8 | 4.5 | 0.0 | 11.5 | 18.3 | 123.2 | 98.7 | 108.9
Cc1cccc(NC(=O)c2cccc(C(=O)Nc3cccc(C)c3)n2)c1 | 4.1 | -1.7 | 0.2 | -0.5 | 23.1 | 110.4 | . | .
CC1(c2cccc3ccccc23)OC(=O)c2ccccc21 (centres undefined) | -4.2 | . | . | 10.2 | . | . | . | .
c1ccc2[nH]c3cc4ncnc4cc3nc2c1 | 0.5 | 6.1 | 0.7 | 91.0 | 26.8 | 40.2* | 46.7* | 88.9
O=C(Cn1cc(C(F)(F)F)ccc1=O)N/N=C/c1ccc(Cl)c(Cl)c1 | -3.6 | 8.0 | 0.4 | 9.3 | -52.1 | 92.3 | . | .
CC(C)c1onc(C(=O)NCc2ccc(F)cc2)c1[N+](=O)[O-] | 0.6 | 6.8 | -0.3 | 1.1 | -2.7 | 100.3 | . | .
O=C(Cc1ccc(-n2c(=S)[nH]c3ccccc3c2=O)cc1)N1CCN(c2ccccc2)CC1 | 2.3 | 5.9 | 0.1 | -0.6 | -2.5 | 65.3* | 95.5 | 93.3
COc1ccc(-c2nnc(SC(C)C(=O)Nc3nccs3)n2-c2ccccc2)cc1OC (centres undefined) | 5.8 | 21.5 | -0.8 | -1.5 | -5.6 | 87.3 | . | .
COc1cc(/C=C(\C#N)C(=O)NC(C)C)cc(Cl)c1O | -2.0 | 12.2 | -0.9 | 3.1 | 18.4 | 95.7 | 106.3 | 91.8
CSc1ccc(-c2c(C#N)c(N)nc3c2CCCC3)cc1 | -2.0 | -22.0 | -0.2 | -2.6 | -3.6 | 64.2* | 100.9 | 103.8
COCCNC(=O)CCc1nnc(Cc2ccc(-c3ccccc3)cc2)o1 | -0.9 | -6.4 | -0.1 | -32.1 | 6.6 | 103.3 | . | .
Cc1n[nH]c(=S)n(/N=C/c2cccc([N+](=O)[O-])c2)c1=O | 2.6 | -22.2 | 0.6 | -8.2 | 11.6 | 61.0* | 97.2 | 95.1
CCOC(=O)c1c(C)oc2c1C(=O)c1ccccc1C2=O | -0.4 | -11.2 | 0.8 | 11.7 | 16.4 | 145.5 | . | .
O=C(CN1CCN(c2ccccn2)CC1)Nc1cc(C(F)(F)F)ccc1Cl | -0.1 | 13.6 | -0.3 | -10.0 | 9.2 | 96.5 | 107.0 | 132.8

Screening results from PubChem.
